ChEMBL document CHEMBL1122273, “5-sulfamoylorthanilic acids, a sulfonamide series with salidiuretic activity” (J Med Chem, 1983)
Several values for one entry are separate records, joined by “and”; a condition that tells them apart may be missing. Identical values can stand only once. Activity calls are given as the source filed them. The calls are words filed in the database; no cut-off is given here.

Columns and labels:
Canis familiaris [1] = test: Diuretic activity in the dog (2 animals/dose) at (dose 12.5 mg/Kg), when administered perorally; type: functional, Canis lupus familiaris, Urine
Summary of the method: (§1)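 Trained male beagles, fasted 24 h with tap water ad libitum. Bladder emptied by catheter, then 20 mL/kg tap water by stomach tube, with 4 mL/kg water at each hourly catheterization up to 8 h. The first 2 h of urine served as control. Oral dosing came after the second catheterization, and 1–6 h urine was pooled. Na⁺ and K⁺ were measured by flame photometry, Cl⁻ argentometrically, in mequiv/kg.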

Rattus norvegicus [2] = species on record: Rattus norvegicus; test: Saluretic activity in the rat measured as concentration of chloride in urine; type: functional
Summary of the method: (§2)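 Rats deprived of food 24 h, water ad libitum, dosed 50 mg/kg by stomach tube as suspension in 2% starch, no extra water load. Groups of three in diuresis funnels; urine over first 5 h collected. Na⁺ and K⁺ by flame photometry, Cl⁻ argentometrically; expressed as mequiv/kg.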

Canis familiaris [3] = test: It is the ratio, measured as saluretic activity in the dog as concentration of Cl- in urinary excretion (dose mg/Kg, po) to that of (Na++K+); type: functional, Canis lupus familiaris, Urine; summary of the method: as §1
Rattus norvegicus [4] = species on record: Rattus norvegicus; test: Saluretic activity in the rat measured as concentration of K+ in urine; type: functional; summary of the method: as §2
Canis familiaris [5] = test: Saluretic activity in the dog measured as concentration of K+ in urinary excretion (2 animals/dose) at (dose mg/Kg, po); type: functional, Canis lupus familiaris, Urine
Summary of the method: (§3)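 Male beagles trained to rest on a table and to accept stomach tube and catheter. Food withdrawn 24 h before, tap water ad libitum. Bladder emptied by catheter, then 20 mL/kg tap water by stomach tube. Catheterized hourly up to 8 h with 4 mL/kg water orally each time; first 2 h urine served as control. Oral dosing after second catheterization. Pooled 1–6 h urine; Na⁺/K⁺ by flame photometry, Cl⁻ argentometrically.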

Canis familiaris [6] = test: It is the ratio, measured as saluretic activity in the dog as concentration of Na+ in urinary excretion (dose mg/Kg, po) to that of K; type: functional, Canis lupus familiaris, Urine; summary of the method: as §1
Rattus norvegicus [7] = species on record: Rattus norvegicus; test: Diuretic activity in the rats, determined by a modified Lipschitz test; type: functional, Urine
Summary of the method: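 Modified Lipschitz test: rats deprived of water 24 h, grouped in threes of similar weight in diuresis funnels. Oral dose of 50 mg/kg, suspended in 2% starch solution, by stomach tube.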

Canis familiaris [8] = test: Diuretic activity in the dog (2 animals/dose) at (dose 1.56 mg/Kg), when administered perorally; type: functional, Canis lupus familiaris, Urine; summary of the method: as §1
Rattus norvegicus [9] = species on record: Rattus norvegicus; test: Saluretic activity in the rat measured as concentration of Na+ in urine; type: functional; summary of the method: as §2
Canis familiaris [10] = test: Saluretic activity in the dog measured as concentration of Cl - in urinary excretion (2 animals/dose) at (dose mg/Kg, po); type: functional, Canis lupus familiaris, Urine
Summary of the method: (§4)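 Male beagles trained to the procedures, food withdrawn 24 h before, tap water ad libitum. Bladder emptied by catheter, then 20 mL/kg tap water by stomach tube, plus 4 mL/kg orally at each hourly catheterization up to 8 h. The first 2 h of urine served as control. Compound given orally after the second catheterization. Urine from 1–6 h post-dose pooled; Na⁺ and K⁺ by flame photometry, Cl⁻ argentometrically, in mequiv/kg.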

[11] = It is the ratio, measured as saluretic activity in the dog as concentration of Cl- in urinary excretion (dose 1.56 mg/Kg, po) to that of (Na+)+(K+); type: functional, Urine; summary of the method: as §1
Canis familiaris [12] = test: Saluretic activity in the dog measured as concentration of Na+ in urinary excretion (2 animals/dose) at (dose 1.56 mg/Kg, po); type: functional, Canis lupus familiaris, Urine; summary of the method: as §3
[13] = (§5) It is the ratio, measured as saluretic activity in the dog as concentration of Na+ in urinary excretion (dose 1.56 mg/Kg, po) to that of K; type: functional, Urine; summary of the method: as §1
Canis familiaris [14] = test: Saluretic activity in the dog measured as concentration of K+ in urinary excretion (2 animals/dose) at (dose 1.56 mg/Kg, po); type: functional, Canis lupus familiaris, Urine; summary of the method: as §3
Canis familiaris [15] = test: Salidiuretic activity on the basis of the 1.56 mg/Kg po dog assay; compound was highly active; type: functional, organism-based; conditions: Canis lupus familiaris; Urine
Rattus norvegicus [16] = test: Salidiuretic activity on the basis of the 50 mg/kg po rat assay; compound was highly active; type: functional, organism-based; design: dose 50 mg/kg; conditions: Urine
Canis familiaris [17] = test: Saluretic activity in the dog measured as concentration of Cl - in urinary excretion (2 animals/dose) at (dose 1.56 mg/Kg, po); type: functional, Canis lupus familiaris, Urine; summary of the method: as §4
[18] = It is the ratio, measured as saluretic activity in the dog as concentration of Na+ in urinary excretion (dose 6.25 mg/Kg, po) to that of K; type: functional, Urine; summary of the method: as §1
Canis familiaris [19] = test: Saluretic activity in the dog measured as concentration of K+ in urinary excretion (2 animals/dose) at (dose 6.25 mg/Kg, po); type: functional, Canis lupus familiaris, Urine; summary of the method: as §3
[20] = It is the ratio, measured as saluretic activity in the dog as concentration of Cl- in urinary excretion (dose 0.4 mg/Kg, po) to that of (Na++K+); type: functional, Urine; summary of the method: as §1
Canis familiaris [21] = test: Diuretic activity in the dog (2 animals/dose) at (dose 0.4 mg/Kg), when administered perorally; type: functional, Canis lupus familiaris, Urine; summary of the method: as §1
Canis familiaris [22] = test: as §5; type: functional, Canis lupus familiaris, Urine; summary of the method: as §1
Canis familiaris [23] = test: Saluretic activity in the dog measured as concentration of K+ in urinary excretion (2 animals/dose) at (dose 0.1 mg/Kg, po); type: functional, Canis lupus familiaris, Urine; summary of the method: as §4
Canis familiaris [24] = test: Saluretic activity in the dog measured as concentration of K+ in urinary excretion (2 animals/dose) at (dose 0.4 mg/Kg, po); type: functional, Canis lupus familiaris, Urine; summary of the method: as §4
[25] = It is the ratio, measured as saluretic activity in the dog as concentration of Na+ in urinary excretion (dose 0.1 mg/Kg, po) to that of K; type: functional, Urine; summary of the method: as §1
[26] = It is the ratio, measured as saluretic activity in the dog as concentration of Cl- in urinary excretion (dose 1.56 mg/Kg, po) to that of (Na++K+); type: functional, Urine; summary of the method: as §1
[27] = It is the ratio, measured as saluretic activity in the dog as concentration of Cl- in urinary excretion (dose 6.25 mg/Kg, po) to that of (Na++K+); type: functional, Urine; summary of the method: as §1
[28] = It is the ratio, measured as saluretic activity in the dog as concentration of Na+ in urinary excretion (dose 0.4 mg/Kg, po) to that of K; type: functional, Urine; summary of the method: as §1
Canis familiaris [29] = test: Saluretic activity in the dog measured as concentration of Na+ in urinary excretion (2 animals/dose) at (dose 0.1 mg/Kg, po); type: functional, Canis lupus familiaris, Urine; summary of the method: as §3
Canis familiaris [30] = test: Diuretic activity in the dog (2 animals/dose) at (dose 6.25 mg/Kg), when administered perorally; type: functional, Canis lupus familiaris, Urine; summary of the method: as §1
Canis familiaris [31] = test: Saluretic activity in the dog measured as concentration of Cl - in urinary excretion (2 animals/dose) at (dose 6.25 mg/Kg, po); type: functional, Canis lupus familiaris, Urine; summary of the method: as §4
Canis familiaris [32] = test: Saluretic activity in the dog measured as concentration of Na+ in urinary excretion (2 animals/dose) at (dose 0.4 mg/Kg, po); type: functional, Canis lupus familiaris, Urine; summary of the method: as §3
[33] = It is the ratio, measured as saluretic activity in the dog as concentration of Cl- in urinary excretion (dose 0.1 mg/Kg, po) to that of (Na++K+); type: functional, Urine; summary of the method: as §1
Canis familiaris [34] = test: Diuretic activity in the dog (2 animals/dose) at (dose 0.1 mg/Kg), when administered perorally; type: functional, Canis lupus familiaris, Urine; summary of the method: as §1
Canis familiaris [35] = test: Saluretic activity in the dog measured as concentration of Na+ in urinary excretion (2 animals/dose) at (dose 6.25 mg/Kg, po); type: functional, Canis lupus familiaris, Urine; summary of the method: as §3
Canis familiaris [36] = test: Saluretic activity in the dog measured as concentration of Cl - in urinary excretion (2 animals/dose) at (dose 0.4 mg/Kg, po); type: functional, Canis lupus familiaris, Urine; summary of the method: as §4
Canis familiaris [37] = test: Saluretic activity in the dog measured as concentration of Cl - in urinary excretion (2 animals/dose) at (dose 0.1 mg/Kg, po); type: functional, Canis lupus familiaris, Urine; summary of the method: as §4

NS(=O)(=O)c1cc(S(=O)(=O)[O-])c(NCc2ccco2)cc1Nc1ccccc1.[Na+]
Diuretic activity (Canis familiaris [1]): 49.4 ml kg-1 6hr-1
Saluretic activity (Rattus norvegicus [2]): 1.1 m equiv 5hr-1 kg-1
Saluretic activity (Canis familiaris [3]): 1 and 1.1
Saluretic activity (Rattus norvegicus [4]): 0.7 m equiv 5hr-1 kg-1
Saluretic activity (Canis familiaris [5]): 0.18 m equiv 6hr-1 kg-1 and 0.45 m equiv 6hr-1 kg-1
Saluretic activity (Canis familiaris [6]): 2.1 and 5
Diuretic activity (Rattus norvegicus [7]): 0.6 mL/kg
Diuretic activity (Canis familiaris [8]): 32.3 ml kg-1 6hr-1
Saluretic activity (Rattus norvegicus [9]): 0.6 m equiv 5hr-1 kg-1

NS(=O)(=O)c1cc(S(=O)(=O)[O-])c(NCc2ccco2)cc1[S+]([O-])c1ccccc1.[K+] (centres undefined)
Saldiuretic activity (Canis familiaris [10]): 1.27 m equiv 6hr-1 kg-1
Saluretic activity (Rattus norvegicus [2]): 1.7 m equiv 5hr-1 kg-1
Ratio [11]: 1.3
Saluretic activity (Canis familiaris [12]): 0.59 m equiv 6hr-1 kg-1
Saluretic activity (Rattus norvegicus [4]): 1.5 m equiv 5hr-1 kg-1
Diuretic activity (Rattus norvegicus [7]): 0.8 mL/kg
Diuretic activity (Canis familiaris [8]): 48.4 ml kg-1 6hr-1
Ratio [13]: 1.8
Saldiuretic activity (Canis familiaris [14]): 0.33 m equiv 6hr-1 kg-1
Saluretic activity (Rattus norvegicus [9]): 0.8 m equiv 5hr-1 kg-1

NS(=O)(=O)c1cc(S(=O)(=O)[O-])c(NCc2ccco2)cc1S(=O)(=O)C1CCCCC1.[Na+]
Saldiuretic activity (Canis familiaris [15]): Active
Saldiuretic activity (Rattus norvegicus [16]): Active
Saldiuretic activity (Canis familiaris [17]): 6.15 m equiv 6hr-1 kg-1
Ratio [18]: 4.7
Saldiuretic activity (Canis familiaris [19]): 1.16 m equiv 6hr-1 kg-1
Ratio [20]: 1
Saluretic activity (Rattus norvegicus [2]): 9.1 m equiv 5hr-1 kg-1
Diuretic activity (Canis familiaris [21]): 59 ml kg-1 6hr-1
Ratio (Canis familiaris [22]): 4.7
Saldiuretic activity (Canis familiaris [23]): 0.53 m equiv 6hr-1 kg-1
Saluretic activity (Canis familiaris [12]): 5.38 m equiv 6hr-1 kg-1
Saluretic activity (Canis familiaris [24]): 0.82 m equiv 6hr-1 kg-1
Saluretic activity (Rattus norvegicus [4]): 2.3 m equiv 5hr-1 kg-1
Ratio [25]: 3.7
Ratio [26]: 0.95
Ratio [27]: 1
Ratio [28]: 4.5
Saluretic activity (Canis familiaris [29]): 1.95 m equiv 6hr-1 kg-1
Diuretic activity (Rattus norvegicus [7]): 2.8 mL/kg
Diuretic activity (Canis familiaris [30]): 73.5 ml kg-1 6hr-1
Diuretic activity (Canis familiaris [8]): 66.7 ml kg-1 6hr-1
Saldiuretic activity (Canis familiaris [31]): 6.83 m equiv 6hr-1 kg-1
Saluretic activity (Canis familiaris [32]): 3.71 m equiv 6hr-1 kg-1
Saldiuretic activity (Canis familiaris [14]): 1.14 m equiv 6hr-1 kg-1
Ratio [33]: 1
Saluretic activity (Rattus norvegicus [9]): 8.2 m equiv 5hr-1 kg-1
Diuretic activity (Canis familiaris [34]): 44.7 ml kg-1 6hr-1
Saluretic activity (Canis familiaris [35]): 5.5 m equiv 6hr-1 kg-1
Saldiuretic activity (Canis familiaris [36]): 4.43 m equiv 6hr-1 kg-1
Saldiuretic activity (Canis familiaris [37]): 2.49 m equiv 6hr-1 kg-1
